In the library only some 2.2% were active in any assay of this set; here they are far more common.
14-3-3 Bad PPI: inhibitors of 14-3-3 zeta/Bad binding, primary screen, biochemical, TR-FRET, bovine 14-3-3 zeta; TR-FRET 14-3-3zeta/Dy647-pBad peptide displacement, 1 h; inhibition, % at 21.7 µM; 220,000 compounds, 0.71% hits;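 active = inhibition above about 70%, limit read from the data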;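 note: 0% = full 14-3-3 plus peptide FRET controls and 100% = background without 14-3-3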
Target sequence (P63103 whole entry, looked up): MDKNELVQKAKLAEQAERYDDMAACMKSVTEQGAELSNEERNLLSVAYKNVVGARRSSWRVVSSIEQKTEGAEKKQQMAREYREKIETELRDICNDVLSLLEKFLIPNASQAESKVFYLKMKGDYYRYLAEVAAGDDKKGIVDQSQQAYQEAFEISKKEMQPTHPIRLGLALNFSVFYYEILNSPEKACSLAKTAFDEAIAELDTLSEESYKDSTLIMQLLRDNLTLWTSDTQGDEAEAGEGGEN
Tb hexokinase: Trypanosoma brucei hexokinase 1 inhibitors, primary screen, biochemical, G6PDH-coupled NADH absorbance, MLSCN library; AID 1430, 2008; hexokinase 1 [Trypanosoma brucei]; inhibition, % at 10 µM; recombinant TbHK1, G6PDH-coupled NADH A340; 220,000 compounds, 0.11% hits;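 active = inhibition of 50% or more in the single-dose primary screen; inactive = inhibition below 50%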
RanGTP-Impb inh: inhibitors of RanGTP-importin-beta interaction, primary screen, biochemical, FRET, CFP-Ran, YFP-importin-beta, homogeneous; 300,000 compounds, 1.1% hits; cell-free CFP-Ran/YFP-importin-beta FRET ratio; Ran GTPase (GTP-bound) - importin-beta complex; inhibition, % (no concentration beside the values); AID 2216, 2009;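 active = more than half of the replicate wells show a fall in the fluorescence ratio signal beyond about 16%, limit read from the data, passing the limit was not always enough; inconclusive = exactly half of the replicate wells pass the set limit; inactive = fewer than half of replicates pass the limit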;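 note: 0% = DMSO wells and 100% = Ran loaded with GDP instead of GTP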
Runt-CBFb FRET: inhibitors of RUNX1 Runt–CBFb binding, primary screen, biochemical, FRET, Cerulean-Runt, Venus-CBFb, uHTS | Cerulean-Runt/Venus-CBFb FRET ratio 530/480, 1 h | inhibition, % at 20 µM | 220,000 compounds, 0.46% hits | AID 1496, 2009;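 active = inhibition over about 50% at 20 µM in the single-dose screen, limit read from the data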;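 note: 0% = DMSO wells and 100% = excess unlabeled CBFb competitor control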
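Doses: 20 µM compound in 1% DMSO | Material: Cerulean-labeled Runt domain protein | Amount: Each fluorescent fusion protein 100 nM | Schedule: Two 1 h room-temperature incubations shielded from light | Measured by: FRET fluorescence | Evaluation: Loss of energy transfer signal | Controls: Unlabeled CBFb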
Hck Nef HTS: inhibitors of Nef-activated human Hck kinase, primary screen, biochemical, Z-Lyte FRET, 384-well, Hck-YEEI; Tyrosine-protein kinase HCK (Homo sapiens), P08631; Recombinant Hck-YEEI plus Nef, Z-Lyte FRET kinase assay; inhibition, % at 20 µM; 220,000 compounds, 0.68% hits; AID 463187, 2010;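 active = Hck-Nef kinase inhibition above about 50%, limit read from the data; inactive = inhibition below that limit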;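 note: 0% = DMSO with Hck plus Nef and 100% = Hck alone without Nef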
Runt-SMMHC FRET: inhibitors of RUNX1 Runt–CBFb-SMMHC binding, primary screen, biochemical, FRET, Cerulean-Runt, Venus-CBFb-SMMHC, uHTS; 220,000 compounds, 0.74% hits; inhibition, % at 20 µM; Cerulean-Runt/Venus-CBFb-SMMHC FRET ratio 530/480, 1 h; Runt-related transcription factor 1 (Homo sapiens) + Core-binding factor subunit beta …;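 active = mean inhibition across duplicate retests at 20 µM reaching about 50%, limit read from the data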;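 note: 0% = DMSO wells and 100% = wells with excess untagged CBFb-SMMHC; inhibitors lower the FRET ratio by blocking Runt binding to CBFb-SMMHC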
Numbers without * were called inactive; ? = inconclusive; / = no result given.

SMILES	14-3-3 Bad PPI	Tb hexokinase	RanGTP-Impb inh	Runt-CBFb FRET	Hck Nef HTS	Runt-SMMHC FRET
CCOC(=O)COc1ccc(Br)cc1C1NC(=O)NC(C)=C1C(=O)NCc1ccccc1 (stereo not given)	0	8	-1	0	-1	1
C/C(O)=C(/C=NCC(=O)O)C(=O)Nc1nccs1	1	-3	?	-1	3	0
Cc1ccc(CN2C(=O)N/C(=C/c3ccc(-c4ccc(C(=O)O)cc4)o3)C2=O)cc1	20	-13	?	126*	89*	80*
O=[N+]([O-])c1ccc(N=Cc2sc3ccccc3c2O)cc1	-5	6	37*	40	3	105*
Cc1ccc(/C=C2\CCC3=C2OC(N)=C(C#N)C3c2ccc(C)cc2)cc1 (stereo not given)	7	-8	-81	-31	4	-74
c1ccc(-c2nc(NCc3cccnc3)c3oc4ccccc4c3n2)cc1	81*	0	9	-3	2	-4
C=C(C)COc1ccc(-c2ncncc2-c2ccccc2)c(O)c1	/	/	-2	/	/	/
COc1ccc(C2C=C(c3ccccc3)Nc3ncnn32)cc1 (stereo not given)	-9	-25	6	18	1	63*
COc1ccc2cc(C(=O)NCc3ccco3)c(=O)oc2c1	/	-20	?	35	4	77*
O=C(Cc1ccc(F)cc1)Nc1nnc(SCC(=O)NC2CCCC2)s1	-7	-2	27*	0	15	-1
COCCCNC(=O)/C(C#N)=C/c1c(N2CCN(c3ccccc3)CC2)nc2c(C)cccn2c1=O	/	/	32*	/	/	/
CN(C)c1cc(-c2ccc(Cl)cc2Cl)oc(=O)c1Cl	3	-20	1	2	7	-4
O=S(=O)(c1ccc2c(c1)OCCO2)N1CCN(Cc2ccc3c(c2)OCO3)CC1	14	1	-2	1	1	-2
Cc1c(Br)c([N+](=O)[O-])nn1CCCC(=O)Nc1sc2c(c1C(N)=O)CCC(C)C2 (stereo not given)	-20	35	2	6	4	-3
Cc1c(C(=O)N2CCOCC2)sc(NC(=O)c2ccccc2F)c1C#N	/	/	5	/	/	/
CCCC(=O)Nc1nn(C)c2nc3c(C)cccc3cc12	28	0	31*	20	8	39
CCNC(=O)/C(C#N)=C/c1c(N2CCN(Cc3ccc4c(c3)OCO4)CC2)nc2c(C)cccn2c1=O	-1	-16	9	50*	4	63*
O=c1c2ccccc2oc2cc(NCCCn3ccnc3)ccc12	/	/	58*	/	/	/
O=C(CCN1C(=O)C2CCCCC2C1=O)Nc1ccc(F)c(F)c1F (stereo not given)	7	7	3	1	-3	4
CCN(CCS(=O)(=O)c1ccc(Cl)cc1)C(=O)Nc1ccc(Cl)cc1	0	-6	0	2	-4	-6
CC(=O)c1sc(N/N=C\c2ccccc2O)nc1C	-7	-21	38*	/	13	/
CS(=O)(=O)c1ccc2nc(NC(=O)c3cccc(NS(=O)(=O)c4ccc(F)c(F)c4)c3)sc2c1	-4	-21	11	-1	4	0
Cc1c(O)c2ccccc2n(-c2ccccc2)c1=O	/	/	1	/	/	/
C=CCNC(=O)/C(C#N)=C/c1c(N2CCN(c3ccccc3)CC2)nc2c(C)cccn2c1=O	/	/	28*	/	/	/
COc1ccccc1C1CN(c2ccc(F)cc2F)N=C1c1cccs1 (stereo not given)	-14	-4	-10	16	47	83*
SMILES	14-3-3 Bad PPI	Tb hexokinase	RanGTP-Impb inh	Runt-CBFb FRET	Hck Nef HTS	Runt-SMMHC FRET
CCOC(=O)C1=CN(Cc2ccc(OC)cc2)C=C(C(=O)OCC)C1c1cccs1	-7	-2	3	9	58*	26
CN1CCN(c2ccc(Cl)cc2NC(=O)CCN2C(=O)c3ccccc3C2=O)CC1	34	10	?	0	17	-2
CCc1ccc(-c2cn3nc(-c4ccccc4)cnc3n2)cc1	4	-12	21*	2	4	12
CCCNC(=S)NCCN1CCCCC1	73*	4	-2	0	6	4
Cc1onc(-c2ccccc2)c1-c1ccnn1C(=O)NC(C)C	2	4	1	0	10	-1
O=c1ccc2cc(O)c(O)cc2o1	-6	-8	81*	4	25	73*
CCOC(=O)c1c(C)noc1CP(=O)(c1ccccc1)c1ccccc1	7	3	2	-2	1	9
CCOc1ccc(N(CC(=O)NCCc2ccccc2)C(=O)CCC(=O)Nc2nccs2)cc1	/	/	0	/	/	/
COCCn1c(CCC(=O)O)ccc1-c1cccs1	-28	2	6	31	6	55*
O=C(c1cccc(S(=O)(=O)Nc2ccccc2Cl)c1)N1CCC1	/	/	0	/	/	/
N#CC1=C(N)Oc2cc(N)ccc2C1c1ccccc1F (stereo not given)	/	/	121*	/	/	/
CC1(C)C2CCC(C2)C1(C)NC(=O)CN1CCN(Cc2ccccc2)CC1 (stereo not given)	72*	-12	1	-5	17	-2
COc1ccccc1CCNC(=O)c1cc(-c2ccncc2)nc2ccc(Br)cc12	92*	-17	1	-4	51*	-5
NC(=O)c1c(NC(=O)Cc2ccccc2)sc2c1CCN(Cc1ccccc1)C2	/	/	134*	/	/	/
CC1CN(C(=O)CSc2nnc(-c3ccccc3)o2)CC(C)O1 (stereo not given)	/	/	-3	/	/	/
Nc1c(C(=O)NCc2ccccc2)c2nc3ccccc3nc2n1CCCN1CCOCC1	3	-15	101*	79*	40	76*
CNc1ccccc1C(C)(C)c1cn(-c2ccc([N+](=O)[O-])cc2)nn1	/	/	4	/	/	/
COc1ccc(OC)c(NC(=O)c2cc3oc4ccccc4c3cc2O)c1	-7	0	4	46	6	96*
C[C@@H](C(=O)N[C@@H](Cc1c[nH]c2ccccc12)C(=O)O)n1nnc2ccccc2c1=O	-4	-8	3	1	24	1
CCOC(=O)c1c(CN2CCN(C)CC2)oc2ccc(O)cc12	75*	-2	7	-1	0	-2
Oc1ccccc1C1=NN(c2ccccc2)C(c2ccc(F)cc2)C1 (stereo not given)	/	/	-3	/	/	/
c1ccc(-c2cnnc(SCc3cn4cccnc4n3)n2)cc1	78*	-12	0	1	-3	-2

Bioassay records (PubChem BioAssay)
